Data: ChEMBL document CHEMBL1949632, “Discovery of potent and liver-selective stearoyl-CoA desaturase (SCD) inhibitors in an acyclic linker series” (Bioorg Med Chem Lett, 2012)

Legend:
Acyl-CoA desaturase 1 [1] = target: T1, Acyl-CoA desaturase 1 (Rattus norvegicus, UniProt P07308); assay: Inhibition of SCD1 in rat hepatocytes expressing OATP; assay type: cell-based, Hepatocyte
T1 sequence (P07308 whole entry): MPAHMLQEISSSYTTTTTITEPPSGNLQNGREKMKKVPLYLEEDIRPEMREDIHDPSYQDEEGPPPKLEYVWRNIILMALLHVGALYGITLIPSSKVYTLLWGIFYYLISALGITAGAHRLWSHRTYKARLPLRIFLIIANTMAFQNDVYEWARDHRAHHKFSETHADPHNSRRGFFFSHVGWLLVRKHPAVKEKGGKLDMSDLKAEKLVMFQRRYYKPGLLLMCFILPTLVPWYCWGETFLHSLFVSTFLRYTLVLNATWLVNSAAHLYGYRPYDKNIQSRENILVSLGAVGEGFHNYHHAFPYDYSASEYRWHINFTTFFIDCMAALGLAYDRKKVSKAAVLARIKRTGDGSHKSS
Procedure, shortened: (§1)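 IC50s are the average of at least two independent titrations.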

Stearoyl-CoA desaturase [2] = target: T2, Stearoyl-CoA desaturase (Homo sapiens, UniProt O00767); assay: Inhibition of SCD1 in OATP-deficient human HepG2 cells by whole cell assay; assay type: cell-based
T2 sequence (O00767 whole entry): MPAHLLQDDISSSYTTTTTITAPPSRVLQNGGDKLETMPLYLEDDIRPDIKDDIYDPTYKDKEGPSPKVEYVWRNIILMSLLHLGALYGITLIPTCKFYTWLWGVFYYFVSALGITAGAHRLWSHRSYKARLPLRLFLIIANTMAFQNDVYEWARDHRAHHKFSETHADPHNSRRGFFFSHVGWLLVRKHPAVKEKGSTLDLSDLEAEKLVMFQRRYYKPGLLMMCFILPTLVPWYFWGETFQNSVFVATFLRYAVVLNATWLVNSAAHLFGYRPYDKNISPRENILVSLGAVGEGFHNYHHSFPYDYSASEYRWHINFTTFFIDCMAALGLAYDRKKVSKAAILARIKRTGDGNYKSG

Acyl-CoA desaturase 1 [3] = target: T1, Acyl-CoA desaturase 1; assay: Inhibition of rat liver microsome SCD1; procedure, shortened: as §1
Mus musculus [4] = assay: Inhibition of SCD1 in mouse liver assessed as reduction in conversion of [14C]stearic acid to [14C]oleic acid at 2 mg/kg, po measured after 3 hrs; assay type: functional
Procedure, shortened: (§2)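 Mouse liver pharmacodynamic model. Mice (n = 5) on high-carbohydrate diet, dosed orally; [1-14C]-stearic acid tracer given intravenously. Liver lipid 14C-oleic/14C-stearic ratio (SCD activity index) and liver drug concentration determined 3 h post dose. % inhibition is relative to vehicle-treated animals.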

[5] = Drug uptake in mouse liver at 10 mg/kg, po after 6 hrs; assay type: ADME, organism-based; design: dose 10 mg/kg, route oral; details: read-out: Drug uptake
Procedure, shortened: (§3)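 Tissue distribution study. Mice (n = 2) given 10 mg/kg orally; liver, plasma, shaved skin and Harderian gland concentrations measured 6 h post dose.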

[6] = Drug uptake in mouse liver at 0.4 mg/kg, po after 3 hrs; assay type: ADME, organism-based; design: dose 0.4 mg/kg, route oral; details: read-out: Drug uptake; procedure, shortened: as §2
[7] = Drug uptake in mouse shaved skin at 10 mg/kg, po after 6 hrs; assay type: ADME, organism-based, Zone of skin; design: dose 10 mg/kg, route oral; details: read-out: Drug uptake; procedure, shortened: as §3
[8] = Drug uptake in mouse harderian glands at 10 mg/kg, po after 6 hrs; assay type: ADME, organism-based, Harderian gland; design: dose 10 mg/kg, route oral; details: read-out: Drug uptake; procedure, shortened: as §3
Mus musculus [9] = assay: Inhibition of SCD1 in mouse liver assessed as reduction in conversion of [14C]stearic acid to [14C]oleic acid after at 0.4 mg/kg, po after 3 hrs; assay type: functional; procedure, shortened: as §2
[10] = Drug uptake in mouse plasma at 10 mg/kg, po after 6 hrs; assay type: ADME, organism-based; design: dose 10 mg/kg, route oral; procedure, shortened: as §3
[11] = Drug uptake in mouse liver at 2 mg/kg, po measured after 3 hrs; assay type: ADME, organism-based; design: dose 2 mg/kg, route oral; details: read-out: Drug uptake; procedure, shortened: as §2
[12] = Oral bioavailability in C57BL/6 mouse at 10 mg/kg; assay type: ADME, organism-based, C57BL6; details: in vivo
Procedure, shortened: (§4)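 C57BL6 mice dosed orally at 10 mg/kg in 0.5% methocel; plasma PK followed over 0–6 h, giving oral bioavailability (F) and AUC0–6h.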

[13] = target: Acyl-CoA (8-3)-desaturase (Homo sapiens, UniProt O60427); assay: Inhibition of delta-5 desaturase expressed in HepG2 cells; assay type: cell-based
[14] = Drug uptake in mouse liver at 60 mg/kg, po measured after 3 hrs; assay type: ADME, organism-based; design: dose 60 mg/kg, route oral; details: read-out: Drug uptake; procedure, shortened: as §2
Stearoyl-CoA desaturase [15] = target: T2, Stearoyl-CoA desaturase; assay: Inhibition of human SCD1
[16] = Stability in mouse hepatocytes assessed as compound remaining after 2 hrs; assay type: ADME, cell-based, Hepatocyte; details: read-out: Stability
Procedure, shortened: (§5)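 Fresh mouse or rat hepatocytes, 2 million cells/mL in Krebs-Henseleit buffer, incubated at 37 °C for 2 h under 95% O2/5% CO2. Parent compound remaining measured.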

[17] = target: Acyl-CoA desaturase 1 (Mus musculus) (UniProt P13516); assay: Inhibition of SCD1 in mouse SCD1 enzyme assay
[18] = Stability in rat hepatocytes assessed as compound remaining after 2 hrs; assay type: ADME, cell-based, Hepatocyte; details: read-out: Stability; procedure, shortened: as §5
Mus musculus [19] = assay: Inhibition of SCD1 in mouse liver assessed as reduction in conversion of [14C]stearic acid to [14C]oleic acid at 60 mg/kg, po measured after 3 hrs; assay type: functional; procedure, shortened: as §2
[20] = AUC (0 to 6 hrs) in C57BL/6 mouse at 10 mg/kg, po; assay type: ADME, organism-based, C57BL6; design: time < 6 hr, dose 10 mg/kg, route oral; details: plasma; procedure, shortened: as §4
Acyl-CoA 6-desaturase = target: T3, Acyl-CoA 6-desaturase (Homo sapiens, UniProt O95864); assay: Inhibition of delta-6 desaturase expressed in HepG2 cells; assay type: cell-based
T3 sequence (O95864 whole entry): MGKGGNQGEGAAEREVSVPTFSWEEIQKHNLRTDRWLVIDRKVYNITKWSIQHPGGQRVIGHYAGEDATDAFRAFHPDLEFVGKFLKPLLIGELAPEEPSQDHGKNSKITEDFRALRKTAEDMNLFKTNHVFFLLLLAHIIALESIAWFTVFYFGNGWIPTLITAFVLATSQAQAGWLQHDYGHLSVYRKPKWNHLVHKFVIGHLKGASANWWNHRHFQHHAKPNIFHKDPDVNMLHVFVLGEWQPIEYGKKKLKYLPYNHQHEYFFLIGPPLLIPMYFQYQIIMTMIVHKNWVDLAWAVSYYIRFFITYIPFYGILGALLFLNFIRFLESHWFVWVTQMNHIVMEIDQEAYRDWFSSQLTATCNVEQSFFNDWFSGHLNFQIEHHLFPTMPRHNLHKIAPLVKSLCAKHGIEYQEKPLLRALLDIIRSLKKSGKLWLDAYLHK

[21] = Drug uptake in mouse liver at 10 mg/kg, po after 3 hrs; assay type: ADME, organism-based; design: dose 10 mg/kg, route oral; details: read-out: Drug uptake; procedure, shortened: as §2
Mus musculus [22] = assay: Inhibition of SCD1 in mouse liver assessed as reduction in conversion of [14C]stearic acid to [14C]oleic acid after at 10 mg/kg, po after 3 hrs; assay type: functional; procedure, shortened: as §2

Acyl-CoA (8-3)-desaturase, sequence (O60427 whole entry): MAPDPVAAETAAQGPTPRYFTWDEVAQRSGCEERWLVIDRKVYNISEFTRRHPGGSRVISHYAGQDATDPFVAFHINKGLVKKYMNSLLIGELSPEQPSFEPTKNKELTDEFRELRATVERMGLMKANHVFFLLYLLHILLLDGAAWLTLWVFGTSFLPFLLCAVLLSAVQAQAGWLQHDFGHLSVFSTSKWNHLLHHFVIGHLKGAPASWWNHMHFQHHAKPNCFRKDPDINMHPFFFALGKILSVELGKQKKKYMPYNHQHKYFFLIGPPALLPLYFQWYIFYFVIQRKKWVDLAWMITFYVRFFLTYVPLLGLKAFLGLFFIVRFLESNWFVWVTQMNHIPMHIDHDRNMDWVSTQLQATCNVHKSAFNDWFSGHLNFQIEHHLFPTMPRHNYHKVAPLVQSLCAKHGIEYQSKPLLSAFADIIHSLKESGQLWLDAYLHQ

Row | IC50 (Acyl-CoA desaturase 1 [1]) [µM] | IC50 (Stearoyl-CoA desaturase [2]) [µM] | IC50 (Acyl-CoA desaturase 1 [3]) [µM] | concentration at 6 h [5] [µM] | concentration at 6 h [7] [µM] | concentration at 6 h [8] [µM] | concentration at 6 h [10] [µM] | concentration at 3 h [11] [µM] | Structure (SMILES) | inhibition in vivo at 2 mg/kg (Mus musculus [4]) [%] | also measured
1 | 0.945 | 20.5 | 0.022 | – | – | – | – | – | Cc1nc(OCCCOc2cc(F)ccc2Br)sc1-c1nnn(CC(=O)O)n1 | – | –
2 | – | > 40 | 0.226 | – | – | – | – | – | O=C(O)Cn1nnc(-c2cc(OCCOc3cc(F)ccc3Br)no2)n1 | – | –
3 | – | – | – | 2.7 | 0.07 | 0.13 | 0.03 | 4.9 | O=C(O)Cn1nnc(-c2cc(N3CCC(Oc4cc(F)ccc4Br)CC3)no2)n1 [MK-8245] | 89 | concentration at 3 h [6]: 1.6 µM; inhibition in vivo at 0.4 mg/kg (Mus musculus [9]): 49%
4 | 0.213 | 7.74 | 0.013 | 0.23 | – | – | – | – | O=C(O)Cn1nnc(-c2cc(OCCCOc3cc(F)ccc3Br)no2)n1 | – | bioavailability [12]: 10%; IC50 [13]: > 20 µM; concentration at 3 h [14]: 7.8 µM; IC50 (Stearoyl-CoA desaturase [15]): 0.041 µM; remaining at 2 h [16]: 75%; IC50 [17]: 0.01 µM; remaining at 2 h [18]: 55%; inhibition in vivo at 60 mg/kg (Mus musculus [19]): 85%; AUC(0-t) at 6 h [20]: 1 µM·h; IC50 (Acyl-CoA 6-desaturase): > 20 µM
5 | 0.091 | 0.969 | 0.002 | 13.7 | 0.3 | 1.85 | 0.77 | 4.2 | O=C(O)Cn1nnc(-c2cnc(OCCCOc3cc(OC(F)(F)F)ccc3Br)s2)n1 | 81 | concentration at 3 h [21]: 18.3 µM; inhibition in vivo at 10 mg/kg (Mus musculus [22]): 91%
6 | – | > 60 | 0.026 | – | – | – | – | – | O=C(O)Cn1nnc(-c2nnc(OCCCOc3cc(F)ccc3Br)s2)n1 | – | –
7 | 0.176 | 3.87 | 0.005 | 8.07 | 0.24 | 0.59 | 1.08 | 7.6 | O=C(O)Cn1nnc(-c2cnc(OCCCOc3cc(F)ccc3Br)s2)n1 | 49 | bioavailability [12]: 32%; concentration at 3 h [21]: 28.6 µM; remaining at 2 h [18]: 94%; inhibition in vivo at 10 mg/kg (Mus musculus [22]): 79%; AUC(0-t) at 6 h [20]: 11.4 µM·h
8 | – | > 40 | 0.248 | – | – | – | – | – | O=C(O)Cn1nnc(-c2cc(OCCCCOc3cc(F)ccc3Br)no2)n1 | – | –
9 | – | > 100 | 0.305 | – | – | – | – | – | O=C(O)Cn1nnc(-c2cc(OCCOCc3cc(F)ccc3Br)no2)n1 | – | –
